Results reported in ChEMBL document CHEMBL1122686, “Troponoids. 6. Troponylpiperazines: a new class of dopamine agonists” (1984).
Active and inactive are the calls of the source. No cut-off for these calls is given here.

Tests used:
[1] = tested on: Rattus norvegicus; assay: Inhibition of the 6-OHDA-induced Hypokinesia in rat, at 50 mg/Kg sc, expressed as cumulative ambulation score; inactive; assay type: functional, organism-based
Method in brief: (§1)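 Male Sprague-Dawley rats (~280 g), anesthetized with pentobarbital, got 6-OHDA (26 µg/4 µL) bilaterally into the anterolateral hypothalamus. Four days later, only near-akinetic rats in a 36-square open field were used. Doses were free base, given sc in distilled water or Tween 80 suspension. Ambulation (all four limbs in one square) was scored in six 2-min periods at 15–120 min, then summed.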

[2] = species on record: Rattus norvegicus; assay: Duration of activity was determined; assay type: functional
Method in brief: (§2)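 Rats (~250 g at surgery, pentobarbital 40 mg/kg ip) received unilateral 6-OHDA (8 µg in 3 µL) to lesion the nigrostriatal pathway. At 3–4 weeks, rats turning 8–10 times/min after apomorphine 0.25 mg/kg sc were selected. They were housed singly, food-restricted to 350–400 g, dosed sc (free base) in groups of 4–8, and placed at once in automatic rotometers. Total contralateral turns (mean ± SEM) and duration of action (h) were recorded.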

[3] = tested on: Rattus norvegicus; assay: Inhibition of the 6-OHDA-induced Hypokinesia in rat, at 10 mg/Kg sc, expressed as cumulative ambulation score; assay type: functional; method in brief: as §1
[4] = tested on: Rattus norvegicus; assay: Rotational behavior induced by the compound in rats with a unilateral 6-OHDA-induced lesion of the Nigro-striatal dopamine, at 8 mg/Kg sc; assay type: functional; method in brief: as §2
[5] = tested on: Rattus norvegicus; assay: Inhibition of the 6-OHDA-induced Hypokinesia in rat, at 50 mg/Kg sc, expressed as cumulative ambulation score; assay type: functional; method in brief: as §1
[6] = species on record: Rattus norvegicus; assay: Duration of activity in rat; assay type: functional; method in brief: as §2
[7] = tested on: Rattus norvegicus; assay: Inhibition of the 6-OHDA-induced Hypokinesia in rat, at 25 mg/Kg sc, expressed as cumulative ambulation score; assay type: functional; method in brief: as §1
[8] = tested on: Rattus norvegicus; assay: Rotational behavior induced by the compound in rats with a unilateral 6-OHDA-induced lesion of the Nigro-striatal dopamine, at 50 mg/Kg sc; duration of activity=6 hr; assay type: functional; method in brief: as §2
[9] = tested on: Rattus norvegicus; assay: Rotational behavior induced by the compound in rat with a unilateral 6-OHDA-induced lesion of the Nigro-striatal dopamine, at 25 mg/Kg sc; duration of activity=4 hr; assay type: functional; method in brief: as §2
[10] = tested on: Rattus norvegicus; assay: Rotational behavior induced by the compound in rat with a unilateral 6-OHDA-induced lesion of the Nigro-striatal dopamine, at 75 mg/Kg sc; assay type: functional; method in brief: as §2
[11] = tested on: Rattus norvegicus; assay: Rotational behavior induced by the compound in rat with a unilateral 6-OHDA-induced lesion of the Nigro-striatal dopamine, at 25 mg/Kg sc; duration of activity=5 hr; assay type: functional
[12] = tested on: Rattus norvegicus; assay: Rotational behavior induced by the compound in rat with a unilateral 6-OHDA-induced lesion of the Nigro-striatal dopamine, at 50 mg/Kg sc, duration of activity=6 hr; assay type: functional
[13] = tested on: Rattus norvegicus; assay: Rotational behavior induced by the compound in rat with a unilateral 6-OHDA-induced lesion of the Nigro-striatal dopamine, at 75 mg/Kg sc; duration of activity=9 hr; assay type: functional
[14] = tested on: Rattus norvegicus; assay: Inhibition of the 6-OHDA-induced Hypokinesia in rat, at 25 mg/Kg sc, expressed as cumulative ambulation score; inactive; assay type: functional, organism-based; method in brief: as §1
[15] = tested on: Rattus norvegicus; assay: Rotational behavior induced by the compound in rat with a unilateral 6-OHDA-induced lesion of the Nigro-striatal dopamine, at 50 mg/Kg sc; duration of activity=6 hr; assay type: functional; method in brief: as §2
[16] = tested on: Rattus norvegicus; assay: Percent decrease on dopamine agonist-induced rotation in unilaterally 6-OH-DA-lesioned rat at 0.25 mg/kg; assay type: functional
Method in brief: (§3)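 Rats were unilaterally 6-OHDA-lesioned and apomorphine-screened for rotation. Haloperidol (0.1, 0.25 or 0.5 mg/kg ip) or vehicle was given 1 h before the DA agonist (75 mg/kg sc). Total contralateral turns were counted automatically in rotometers (mean ± SEM). Percent decrease was taken relative to vehicle pretreatment, with significance by Student's t test.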

[17] = tested on: Rattus norvegicus; assay: Percent decrease on dopamine agonist-induced rotation in unilaterally 6-OH-DA-lesioned rat at 0.5 mg/kg; assay type: functional; method in brief: as §3
[18] = tested on: Rattus norvegicus; assay: Percent decrease on dopamine agonist-induced rotation in unilaterally 6-OH-DA-lesioned rat at 0.1 mg/kg; assay type: functional; method in brief: as §3
[19] = tested on: Rattus norvegicus; assay: Effect on dopamine agonist-induced rotation in unilaterally 6-OH-DA-lesioned rat at 0.1 mg/kg, ip; Compound 35 was injected subcutaneously at 75 mg/kg; assay type: functional; method in brief: as §3
[20] = tested on: Rattus norvegicus; assay: Effect on dopamine agonist-induced rotation in unilaterally 6-OH-DA-lesioned rat at 0.25 mg/kg, ip; Compound 35 was injected subcutaneously at 75 mg/kg; assay type: functional; method in brief: as §3
[21] = tested on: Rattus norvegicus; assay: Effect on dopamine agonist-induced rotation in unilaterally 6-OH-DA-lesioned rat at 0.5 mg/kg, ip; Compound 35 was injected subcutaneously at 75 mg/kg; assay type: functional; method in brief: as §3
[22] = tested on: Rattus norvegicus; assay: Drug pretreatment vs. vehicle pretreatment; statistical analysis by Student''s t test at 0.1 mg/kg; NS-Not Significant; assay type: functional, organism-based; design: dose 0.1 mg/kg; method in brief: as §3

Structure (SMILES): CN1CCN(c2ccccc2)CC1
- Score [1]: inactive

Structure (SMILES): CC(C)C[C@H]1C(=O)N2CCC[C@H]2[C@]2(O)O[C@](NC(=O)[C@@H]3C=C4c5cccc6[nH]c(Br)c(c56)C[C@H]4N(C)C3)(C(C)C)C(=O)N12 [BROMOCRIPTINE]
- Duration of action [2]: 18 h
- Score [3]: 112
- Score [4]: 4868

Structure (SMILES): O=c1cccccc1N1CCN(CCCO)CC1
- Score [5]: 71

Structure (SMILES): CC(C)N1CCN(c2cccccc2=O)CC1
- Score [5]: 431

Structure (SMILES): O=c1cccccc1N1CCN(CCOc2ccccc2)CC1
- Score [1]: inactive

Structure (SMILES): CC(=O)OCCN1CCN(c2cccccc2=O)CC1
- Duration of action [6]: 10 h
- Score [7]: 106
- Score [5]: 232
- Score [8]: 1485
- Score [9]: 743
- Score [10]: 3640

Structure (SMILES): NC(=O)CN1CCN(c2cccccc2=O)CC1
- Score [1]: inactive

Structure (SMILES): CCCN1CCN(c2cccccc2=O)CC1
- Score [5]: 159

Structure (SMILES): CCOCCN1CCN(c2cccccc2=O)CC1.O=C(O)/C=C\C(=O)O
- Score [5]: 67

Structure (SMILES): CN1CCCN(c2cccccc2=O)CC1
- Score [1]: inactive

Structure (SMILES): CN1CCN(c2cccccc2=O)CC1.O=C(O)/C=C\C(=O)O
- Duration of action [6]: 9 h
- Score [5]: 278
- Score [11]: 551
- Score [12]: 1814
- Score [13]: 2842

Structure (SMILES): CN1CCC(c2cccccc2=O)CC1
- Score [1]: inactive

Structure (SMILES): O=C1CCCCCC1N1CCN(CCO)CC1 (stereo not given)
- Score [1]: inactive

Structure (SMILES): CC(C)(C)N1CCN(c2cccccc2=O)CC1
- Score [1]: inactive

Structure (SMILES): CC1CCN(c2cccccc2=O)CC1
- Score [1]: inactive

Structure (SMILES): O=c1ccc(Cl)ccc1N1CCN(CCO)CC1
- Score [1]: inactive

Structure (SMILES): CC(=O)NCCN1CCN(c2cccccc2=O)CC1
- Score [1]: inactive

Structure (SMILES): CCOC(=O)CN1CCN(c2cccccc2=O)CC1
- Score [1]: inactive

Structure (SMILES): CCN1CCN(c2cccccc2=O)CC1
- Score [5]: 70

Structure (SMILES): CC(C)(C)C(=O)OCCN1CCN(c2cccccc2=O)CC1.O=C(O)/C=C\C(=O)O
- Score [5]: 137

Structure (SMILES): CC(O)CN1CCN(c2cccccc2=O)CC1 (stereo not given)
- Score [7]: 190
- Score [5]: 400

Structure (SMILES): CC(C)CN1CCN(c2cccccc2=O)CC1.O=C(O)/C=C\C(=O)O
- Score [7]: 372

Structure (SMILES): CCCCN1CCN(c2cccccc2=O)CC1
- Score [1]: inactive

Structure (SMILES): OCCN1CCN(c2ccccc2)CC1
- Score [1]: inactive

Structure (SMILES): N#CCN1CCN(c2cccccc2=O)CC1
- Score [5]: 126

Structure (SMILES): CC(CO)N1CCN(c2cccccc2=O)CC1 (stereo not given)
- Score [14]: inactive

Structure (SMILES): Br.O=c1c(Br)ccccc1N1CCN(CCO)CC1
- Score [5]: 136

Structure (SMILES): O=c1cccccc1N1CCNCC1
- Score [5]: 55

Structure (SMILES): CC(O)C(C)N1CCN(c2cccccc2=O)CC1 (stereo not given)
- Score [14]: inactive

Structure (SMILES): O=c1cccccc1N1CCN(CCO)CC1
- Duration of action [6]: 12 h
- Score [7]: 88
- Score [5]: 187
- Score [9]: 369
- Score [10]: 4582
- Score [15]: 1378

Structure (SMILES): O=c1cccccc1N1CCN(CC(O)CO)CC1 (stereo not given)
- Score [5]: 58

Structure (SMILES): O=C(CCCN1CCC(O)(c2ccc(Cl)cc2)CC1)c1ccc(F)cc1 [HALOPERIDOL]
- Decrease [16]: -56%
- Decrease [17]: -77%
- Decrease [18]: -33%
- Total no. of turns [19]: 1626
- Total no. of turns [20]: 1055
- Total no. of turns [21]: 567
- P [22]: inactive
